Source: ChEMBL document CHEMBL3526089, “Selective mechanism-based inactivation of CYP3A4 by CYP3cide (PF-04981517) and its utility as an in vitro tool for delineating the relative roles of CYP3A4 versus CYP3A5 in the metabolism of drugs” (Drug Metab Dispos, 2012)
pIC50, pKi: −log10 of the molar value.

Columns and labels:
Format in all cases: ADME
CYP3A5*1/*1 = experiment: Time dependent inhibition of CYP3A5*1/*1 in human liver microsomes assessed as midazolam 1'-hydroxylase activity at 0.56 uM after 10 mins by dilution method; conditions: liver microsomes (CYP3A5*1/*1 genotype), probe midazolam (1'-hydroxylation)
Method in brief: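 Genotyped individual HLMs (0.1 mg/ml) preincubated at 37°C with CYP3cide (0–1.3 μM; 10 min in the two-donor study, 5 min in the 30-donor study), with or without 1.3 mM NADPH (N=3). Mixture diluted 20-fold into 23 μM midazolam for 6 min. 1'-OH-midazolam measured. Readout: % of vehicle/no-NADPH control activity.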

Cytochrome P450 3A4 [1] = target: T1, Cytochrome P450 3A4 (Homo sapiens, UniProt P08684); experiment: Drug metabolism assessed as human recombinant CYP3A4 in presence of human P450 oxidoreductase and b5-mediated (4-(1-methyl-4-((S)-3-(piperidin-1-yl)pyrrolidin-1-yl)-1H-pyrazolo[3,4-d]pyrimidin-3-yl)-5-p-tolyl-1H-pyrazol-1-yl)methanol formation at 10 uM by HPLC-MS analysis in presence of NADPH; conditions: recombinant enzyme
T1 sequence (P08684 whole entry): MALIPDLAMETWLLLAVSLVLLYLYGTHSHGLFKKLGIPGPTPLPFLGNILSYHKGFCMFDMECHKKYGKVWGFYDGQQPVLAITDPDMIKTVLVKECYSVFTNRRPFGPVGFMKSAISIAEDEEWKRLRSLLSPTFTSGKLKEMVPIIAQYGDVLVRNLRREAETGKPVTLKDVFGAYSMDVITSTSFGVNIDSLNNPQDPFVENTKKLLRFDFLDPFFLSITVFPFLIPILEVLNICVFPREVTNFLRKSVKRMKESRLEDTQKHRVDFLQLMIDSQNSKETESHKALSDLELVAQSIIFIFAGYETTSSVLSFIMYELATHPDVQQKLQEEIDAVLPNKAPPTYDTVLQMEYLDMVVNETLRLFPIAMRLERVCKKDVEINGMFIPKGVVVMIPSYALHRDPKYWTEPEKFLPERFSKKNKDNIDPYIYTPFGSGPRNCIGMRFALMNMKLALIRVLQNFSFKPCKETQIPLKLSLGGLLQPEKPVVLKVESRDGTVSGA
Method in brief: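 Recombinant CYP3A4 or CYP3A5 (50 pmol/ml final) added, without preincubation, to 10 µM CYP3cide with NADPH (final 1 mM) in 100 mM phosphate pH 7.4. Trapping incubations also held 200 µM KCN or 5 mM GSH (final). Incubated 1 h at 37°C, quenched with acetonitrile, dried, reconstituted. Metabolites analysed by LC/Orbitrap ESI-MS.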

CYP3A5 = CYP3A5 (Homo sapiens, UniProt P20815); experiment: Time dependent inhibition of midazolam 1'-hydroxylase activity of human recombinant CYP3A5 harboring human P450 oxidoreductase and b5 assessed as decrease in enzyme activity at 2 uM preincubated for 30 mins by IC25-shift assay; conditions: recombinant CYP3A5 with human P450 oxidoreductase and b5, probe midazolam (1'-hydroxylation)
Sequence of CYP3A5 (P20815 whole entry): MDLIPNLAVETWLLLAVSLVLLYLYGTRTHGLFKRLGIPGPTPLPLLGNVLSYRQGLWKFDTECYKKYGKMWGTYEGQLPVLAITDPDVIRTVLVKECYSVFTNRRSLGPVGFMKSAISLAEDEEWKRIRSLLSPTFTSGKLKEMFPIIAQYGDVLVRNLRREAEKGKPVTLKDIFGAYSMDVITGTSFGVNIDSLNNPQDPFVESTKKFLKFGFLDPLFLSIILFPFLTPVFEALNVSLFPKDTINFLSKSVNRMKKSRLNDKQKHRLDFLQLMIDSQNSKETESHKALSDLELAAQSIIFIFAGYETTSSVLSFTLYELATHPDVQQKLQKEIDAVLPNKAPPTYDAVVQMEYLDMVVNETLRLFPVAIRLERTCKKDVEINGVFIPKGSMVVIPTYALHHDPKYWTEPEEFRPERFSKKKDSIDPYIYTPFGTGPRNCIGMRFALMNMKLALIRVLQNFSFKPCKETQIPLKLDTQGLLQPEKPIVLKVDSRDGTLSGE
Method in brief: (§1)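 IC25-shift assay. Pooled HLMs or recombinant CYP3A4/3A5/3A7 were preincubated 30 min at 37°C with CYP3cide, with or without NADPH (1.3 mM) (N=2). Mixture diluted 10-fold into probe substrate (~KM) at 37°C. Metabolites analysed by LC/MS/MS. Readout: % decrease in activity vs control.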

Cytochrome P450 3A4 [2] = target: T1, Cytochrome P450 3A4; experiment: Inhibition of testosterone 6beta-hydroxylase activity of human recombinant CYP3A4 in presence of human P450 oxidoreductase and b5 assessed as decrease in enzyme activity preincubated for 30 mins by LC-MS/MS analysis
Cytochrome P450 3A4 [3] = target: T1, Cytochrome P450 3A4; experiment: Reversible inhibition of midazolam 1'-hydroxylase activity of human recombinant CYP3A4 harboring human P450 oxidoreductase and b5
Method in brief: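 IC50 was measured with baculovirus-expressed CYP3A4 plus POR and cytochrome b5 (P450:reductase:b5 1:5:7), with substrate at its experimentally derived KM, in duplicate. Enzyme was 0.010 mg/ml for midazolam 1'-hydroxylation and 0.020 mg/ml for testosterone 6β-hydroxylation.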

CYP2C19 = CYP2C19 (Homo sapiens, UniProt P33261); experiment: Time dependent inhibition of human CYP2C19 S-mephenytoin 4'-hydroxylase activity assessed as decrease in enzyme activity at 100 uM preincubated for 30 mins by IC25-shift assay; conditions: probe S-mephenytoin (4'-hydroxylation); method in brief: as §1
Sequence of CYP2C19 (P33261 whole entry): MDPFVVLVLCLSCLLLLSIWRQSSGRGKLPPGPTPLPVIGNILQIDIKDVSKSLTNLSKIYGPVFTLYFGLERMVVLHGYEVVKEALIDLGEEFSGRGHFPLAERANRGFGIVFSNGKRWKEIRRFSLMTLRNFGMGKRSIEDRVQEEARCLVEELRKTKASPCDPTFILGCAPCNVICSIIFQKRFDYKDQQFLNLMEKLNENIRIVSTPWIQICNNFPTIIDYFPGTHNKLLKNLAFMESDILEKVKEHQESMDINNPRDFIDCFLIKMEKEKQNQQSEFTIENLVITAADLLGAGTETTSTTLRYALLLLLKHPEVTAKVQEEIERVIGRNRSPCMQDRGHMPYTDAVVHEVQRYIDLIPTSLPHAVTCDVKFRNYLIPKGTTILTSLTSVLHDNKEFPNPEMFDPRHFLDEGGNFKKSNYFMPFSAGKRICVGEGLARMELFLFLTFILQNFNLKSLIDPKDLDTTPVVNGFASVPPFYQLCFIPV

Structure (SMILES): Cc1ccc(-c2c(-c3nn(C)c4ncnc(N5CC[C@H](N6CCCCC6)C5)c34)cnn2C)cc1
- inhibition at 10 min, 0.56 µM (CYP3A5*1/*1): 0.4%
- Drug metabolism (Cytochrome P450 3A4 [1]): metabolite_detected
- inhibition at 30 min, 2 µM (CYP3A5): 61%
- pKi (Cytochrome P450 3A4 [2]): 6.77
- pIC50 (Cytochrome P450 3A4 [3]): 7.52
- inhibition at 30 min, 100 µM (CYP2C19): 0.79%
